Experimental data published in PubChem BioAssay.
Calls of active or inactive are those of the source.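 The calls were made as follows: active = growth inhibition above 25% in both replicates, a cutoff set 3 SD above the mean; inconclusive = above 25% in only one replicate; inactive = the rest.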

Assay: OD615 S. cerevisiae growth inhibition, permissive medium, pilot counter-assay, permissive growth control for S. cerevisiae lifespan shortening project (AID 705)
Settings: OD615, 24 h, at 10 µM, stronger effect = higher value
Outline: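 System: S. cerevisiae with engineered DeaD lifespan system / Measured by: absorbance (optical density) at 615 nm / Read-out: reduction in yeast growth (OD615) / Times: 4 h cell pre-growth, 24 h exposure at 30 °C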

| Structure (SMILES) | growth inhibition |
| --- | --- |
| Nc1nc(N2CCCCC2)nc(N(c2ccccc2)c2ccccc2)n1 | -12.8% (inactive) |
| O=C1c2ccccc2C(Nc2cccnc2)N1Cc1ccccc1Cl (centres undefined) | -5.58% (inactive) |
| CCN1CCN(c2nc3c(c(=O)[nH]c(=O)n3C)n2CCSc2nc3ccccc3s2)CC1 | 1.81% (inactive) |
| COc1cc(C(O)c2nc3ccccc3n2C)cc(OC)c1OC (centres undefined) | -7.22% (inactive) |
| CCOC(=O)N1CCC(Nc2nc3ccccc3n3cnnc23)CC1 | 0.55% (inactive) |
| COc1ccc(C2C(C(C)=O)=C(C)N=c3s/c(=C/c4ccc5c(c4)OCO5)c(=O)n32)cc1 (centres undefined) | -11.4% (inactive) |
| CCOC(=O)C1=C(C)N(C)C(=O)NC1c1ccccc1OC (centres undefined) | -4.28% (inactive) |
| CCCCS(=O)(=O)NC1=NCN(CCOC(=O)c2ccccc2)CN1 | -8.81% (inactive) |
| COc1ccc(-n2c(Cc3cccn3C)nnc2SCC(=O)Nc2cccc(Cl)c2)cc1 | 4.36% (inactive) |
| CCC1CCCCN1C(=O)CSc1nnc(-c2ccc(OC)cc2)o1 (centres undefined) | 7.74% (inactive) |
| COc1ccc(N(CC(=O)Nc2ccc3c(c2)OCO3)S(=O)(=O)c2c(C)nn(C)c2C)cc1 | -8.51% (inactive) |
| CCOc1ccc(C2CC(c3ccccc3C)n3nc(N)nc3N2)cc1 (centres undefined) | -4.05% (inactive) |
| Cc1cc(N)n2nc(-c3ccccc3)cc2n1 | -14.1% (inactive) |
| CCCCCn1c(CCNC(=O)CCC)nc2ccccc21 | -0.135% (inactive) |
| O=C(c1ccc2c(c1)OCCO2)N1CCCCC1 | 3.7% (inactive) |
| O=C(NCCc1c[nH]c2ccccc12)c1cnc2n(c1=O)CCS2 | -5.46% (inactive) |
| CCc1cc(=O)n2[nH]c(C)c(-c3ccccc3OC)c2n1 | -1.09% (inactive) |
| Cc1ccc(CSc2nc3c(c(=O)[nH]2)CCC3)cc1 | -9.96% (inactive) |
| CN(CCNS(=O)(=O)c1ccc2c(c1)oc(=O)n2C)Cc1ccccc1 | -2.83% (inactive) |
| COc1ccc(-c2nnc(SCC(=O)NC(C)c3ccccc3)o2)cc1 (centres undefined) | -4.83% (inactive) |

| Structure (SMILES) | growth inhibition |
| --- | --- |
| CCOc1ccc(Cn2nnc(C(=O)Nc3cc(C)cc(C)c3)c2N)cc1 | -7.71% (inactive) |
| CCCCCn1c(CN2CCN(C(=O)c3ccco3)CC2)nc2c1c(=O)n(C)c(=O)n2C | -0.285% (inactive) |
| CCN1CCN(Cc2ccc(NC(=O)Nc3ccccc3)cc2)CC1 | -11.3% (inactive) |
| CCCN(CCC)C(=O)c1c(C)[nH]c(C(=O)OCC)c1C | 4.14% (inactive) |
| COc1cccc(C2CC(c3c(Cl)cccc3Cl)n3nc(N)nc3N2)c1 (centres undefined) | 4.74% (inactive) |
| Cc1c(C(=O)OCc2ccccc2)[nH]c2c1C(=O)CC(c1ccco1)C2 (centres undefined) | -15.1% (inactive) |
| Cn1c(=O)c2c(nc(SCCOc3ccc4ccc(=O)oc4c3)n2C)n(C)c1=O | -4.61% (inactive) |
| COc1ccc(NC(=O)CN(c2cc(C)cc(C)c2)S(=O)(=O)c2c(C)noc2C)cc1OC | -9.49% (inactive) |
| CCOc1ccc(N2CC(C(=O)Nc3ccccc3OC)CC2=O)cc1 (centres undefined) | -7.43% (inactive) |
| CC(C)CNc1oc(-c2ccc(F)cc2)nc1C#N | -15.3% (inactive) |
| O=C(Nc1nnc(N2CCCCCC2)s1)c1cc(-c2ccc(Br)cc2)on1 | -14.6% (inactive) |
| Cc1ccc(N=Cc2ccc[nH]2)c(O)c1 | -20.2% (inactive) |
| CCCOC(=O)c1[nH]c2c(c1C)C(=O)CC(c1cc(OC)c(OC)c(OC)c1)C2 (centres undefined) | -16.2% (inactive) |
| C=CCSc1nc2sc(C)c(C)c2c(=O)[nH]1 | -7.21% (inactive) |
| O=C(c1ccc(Br)cc1)N1CCN(S(=O)(=O)c2ccccc2)CC1 | 4.02% (inactive) |
| CN(C(=O)c1ccco1)c1nnc(C23CC4CC(CC(C4)C2)C3)s1 | -8.84% (inactive) |
| COc1ccc(-c2nc3c(n2O)CCC/C3=N\O)cc1 | 1.93% (inactive) |
| CC1CCC(NC(=O)C2(C)CCC(=O)N2Cc2cccnc2)CC1 (centres undefined) | -12.3% (inactive) |
| Cc1cnc(NC(=O)CSc2nnc(COc3c(C)cccc3C)o2)s1 | -10.4% (inactive) |
